≈ marks a conversion by molar mass, not a printed value.
Assays:
[1] = test system: Plasmodium berghei; experiment: (§1) Antiplasmodial activity against Plasmodium berghei ANKA infected in BALB/c mice (Mus musculus) assessed as parasite-transmission to Anopheles stephensi after feeding on infected mice (Mus musculus) at 10 umol/kg, intraperitoneally administered 4 days after infection measured 10 days after 2 hrs of mosquito feeding by transmission-blocking activity assay relative to control; type: functional
How it was run: (§2)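 Balb/C mice infected with P. berghei ANKA; after 4 days, once gametocytes were seen on Giemsa blood films, groups of six got one intraperitoneal dose (10 or 50 μmol/kg; PBS controls). At 2 h, anesthetized mice fed ca. 50 glucose-starved female An. stephensi for 2 h. Ten days later, 10 mosquitoes per cage dissected; midgut oocysts counted, giving % infected mosquitoes and mean oocysts per mosquito.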

[2] = test system: Plasmodium falciparum; experiment: Antiplasmodial activity against chloroquine-resistant blood stage Plasmodium falciparum W2 after 48 hrs by FACS analysis; type: functional, organism-based; conditions: W2, 48 h
[3] = test system: Pneumocystis carinii; experiment: Antipneumocystis activity against Pneumocystis carinii assessed as reduction in parasite ATP content after 48 hrs by luciferin-luciferase assay; type: functional, organism-based
How it was run: (§3)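 P. carinii from immunosuppressed, intratracheally inoculated Long Evans and Brown Norway rats, 10⁸ nuclei/ml in supplemented RPMI 1640 with 20% calf serum, pH 7.5–8.0, 380 mOsm. Compounds added in DMSO (final <0.2% v/v). Incubated at 35 °C, 10% CO₂, with daily medium change; sampled at 24, 48 and 72 h. ATP measured by luciferin-luciferase as % of untreated control; triplicate wells across isolation batches, three readings each.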

[4] = test system: Plasmodium berghei; experiment: as §1, with “at 50” for “at 10”; type: functional; how it was run: as §2
[5] = Solubility in water; type: physicochemical
[6] = test system: Pneumocystis carinii; experiment: Antipneumocystis activity against Pneumocystis carinii assessed as reduction in parasite ATP content after 24 hrs by luciferin-luciferase assay; type: functional, organism-based; how it was run: as §3
[7] = test system: Pneumocystis carinii; experiment: Antipneumocystis activity against Pneumocystis carinii assessed as reduction in parasite ATP content after 72 hrs by luciferin-luciferase assay; type: functional, organism-based; how it was run: as §3
[8] = Chemical stability by HPLC analysis; type: physicochemical
[9] = test system: A549; experiment: Cytotoxicity against human A549 cells after 72 hrs; type: cell-based; conditions: A549, 72 h
[10] = test system: Plasmodium berghei; experiment: Antiplasmodial activity against liver-stage GFP expressing Plasmodium berghei sporozoites infected in human HuH7 cells assessed as inhibition of parasite schizonts development after 48 hrs by FACS analysis; type: functional, organism-based; conditions: for Activity: Huh-7; for IC50: Huh-7, Liver
[11] = test system: Pneumocystis carinii; experiment: Antipneumocystis activity against Pneumocystis carinii assessed as reduction in parasite ATP content at < 0.2% v/v by luciferin-luciferase assay; type: functional, organism-based; conditions: TDE = time-dependent effect
[12] = species: Homo sapiens; experiment: Half life in human plasma by HPLC analysis
[13] = test system: Pneumocystis carinii; experiment: Antipneumocystis activity against Pneumocystis carinii assessed as reduction in parasite ATP content after 24 to 72 hrs by luciferin-luciferase assay; type: functional, organism-based; how it was run: as §3
[14] = Octanol/water partition coefficient, log P of the compound; type: physicochemical
[15] = Selectivity index, ratio of cytotoxicity against human A549 cells to IC50 for chloroquine-resistant blood-stage Plasmodium falciparum W2; type: toxicity, cell-based; conditions: read-out: Selectivity Index

| Compound | Activity [1] | IC50 [2] | IC50 [3] | Activity [4] | solubility ([5]; water) | IC50 [6] | IC50 [7] | Stability [8] | IC50 [9] | Activity [10] | IC50 [10] | Activity [11] | half-life [12] | Activity [13] | logP [14] | solubility ([5]; buffer) | selectivity ratio [15] |
| --- | --- | --- | --- | --- | --- | --- | --- | --- | --- | --- | --- | --- | --- | --- | --- | --- | --- |
| CC[C@H](C)[C@@H](N)C(=O)N1CC(=O)N(CCCC(C)Nc2cc(OC)cc3cccnc23)C1(C)C (stereo partly specified) | 83.3% | 8.7 µM | 16 µM | 62.2% | 29.7 µg/mL (≈ 63.2 µM) | 27.5 µM | 9.8 µM | Stable | 14.9 µM | Dose-dependent effect | 13 µM | tde | > 3 days | Dose-dependent effect | 3.4 |  |  |
| COc1cc(NC(C)CCCN2C(=O)[C@@H](C)NC2(C)C)c2ncccc2c1 (stereo partly specified) |  |  |  |  | 29.8 µg/mL (≈ 80.4 µM) |  |  |  |  |  |  |  | > 3 days |  | 3.25 |  |  |
| COc1cc(NC(C)CCCN)c2ncccc2c1 (stereo unspecified) [PRIMAQUINE] | 40% |  | 8.5 µM | 2.9% |  | 18.1 µM | 3.5 µM |  | > 100 µM |  |  | tde |  | Dose-dependent effect | 2.76 | 56.4 µg/mL (≈ 217 µM) |  |
| COc1cc(NC(C)CCCN2C(=O)[C@@H](C)N(C(=O)CN)C2(C)C)c2ncccc2c1 (stereo partly specified) | 62% | 5.5 µM | 75.4 µM | 37.5% | 110 µg/mL (≈ 257 µM) | ≥ 50 µM | 52.2 µM | Stable | > 100 µM | Dose-dependent effect | 21 µM | tde | > 3 days | Dose-dependent effect | 2.57 |  |  |
| COc1cc(N(C(C)=O)C(C)CCCN2C(=O)CN(C(C)=O)C2(C)C)c2ncccc2c1 (stereo unspecified) |  | > 10 µM | ≥ 50 µM |  |  | ≥ 50 µM | ≥ 50 µM |  | > 100 µM |  |  |  |  |  |  |  |  |
| COc1cc(NC(C)CCCN2C(=O)CN(C(=O)[C@@H](C)N)C2(C)C)c2ncccc2c1 (stereo partly specified) | 67.9% |  | 18.7 µM | 40.1% | 120 µg/mL (≈ 281 µM) | 39.6 µM | 8.4 µM | Stable | 7.8 µM | Dose-dependent effect | 10 µM | tde | > 3 days | Dose-dependent effect | 2.49 |  |  |
| COc1cc(NC(C)CCCN2C(=O)CN(C(C)=O)C2(C)C)c2ncccc2c1 (stereo unspecified) |  | > 10 µM | 102 µM |  |  | ≥ 50 µM | 36.7 µM |  | > 100 µM |  |  |  |  |  |  |  |  |
| COc1cc(NC(C)CCCN2C(=O)CNC2(C)C)c2ncccc2c1 (stereo unspecified) |  |  |  |  | 40.5 µg/mL (≈ 114 µM) |  |  |  |  |  |  |  |  |  | 3.07 |  |  |
| COc1cc(NC(C)CCCN2C(=O)CN(C(=O)CN)C2(C)C)c2ncccc2c1 (stereo unspecified) | 42.5% | 6.7 µM | 37.5 µM | 40.5% | 150 µg/mL (≈ 363 µM) | 43.8 µM | 28.1 µM | Stable | > 100 µM | Dose-dependent effect | 22 µM | tde | > 3 days | Dose-dependent effect | 2.19 |  |  |
| COc1cc(NC(C)CCCN2C(=O)CN(C(=O)[C@H](N)CCSC)C2(C)C)c2ncccc2c1 (stereo partly specified) | 47.1% | 12.5 µM | 13.1 µM | 26.4% | 11.7 µg/mL (≈ 24 µM) | 23.8 µM | 7 µM | Stable | 7.9 µM | Dose-dependent effect | 31 µM | tde | > 3 days | Dose-dependent effect | 2.94 |  |  |
| COc1cc(NC(C)CCCN2C(=O)CN(C(=O)[C@H](N)Cc3ccccc3)C2(C)C)c2ncccc2c1 (stereo partly specified) | 43.8% | 9.9 µM | 18.5 µM | 40% | 5.4 µg/mL (≈ 10.7 µM) | 24 µM | 10.1 µM | Stable | 9.1 µM | Dose-dependent effect | 21 µM | tde | > 3 days | Dose-dependent effect | 3.6 |  |  |
| COc1cc(NC(C)CCCN2C(=O)CN(C(=O)[C@H](N)CC(C)C)C2(C)C)c2ncccc2c1 (stereo partly specified) |  | 6.3 µM | 17.9 µM |  | 26.6 µg/mL (≈ 56.6 µM) | 31.1 µM | 10.9 µM | Stable | 21.2 µM | Dose-dependent effect | 24 µM | tde | > 3 days | Dose-dependent effect | 3.36 |  | 3.5 |
| COc1cc(NC(C)CCCN2C(=O)CN(C(=O)[C@H](N)C(C)C)C2(C)C)c2ncccc2c1 (stereo partly specified) |  | 7.9 µM | 20.2 µM |  | 46.5 µg/mL (≈ 102 µM) | 54.3 µM | 13.6 µM | Stable | 5.5 µM | Dose-dependent effect | 17 µM | tde | > 3 days | Dose-dependent effect | 2.93 |  |  |

— ChEMBL document CHEMBL1156079, “Imidazoquines as antimalarial and antipneumocystis agents” (J Med Chem, 2009)
